From ChEMBL document CHEMBL4699407, “Isoquinoline thiosemicarbazone displays potent anticancer activity with in vivo efficacy against aggressive leukemias” (RSC Med Chem, 2020)

Assays:
MIA PaCa-2 [1] = test: Cytotoxicity against human MIA PaCa2 cells assessed as reduction in cell viability in presence of Cu2+ incubated for 72 hrs by cell titer-glo luminescent cell viability assay; assay type: functional, cell-based; settings: MIA PaCa-2, 72 h
Summary of the method: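 Cells were grown in DMEM or RPMI with 10% FBS, without antibiotics, at 37 °C, 20% O2, 5% CO2. Adherent lines were seeded at 500 cells/well. Serially diluted compound was given with 20 μM Cu(II) (CuCl2) for 72 h; leukemia models received pre-formed 1:1 copper complex. ATP was read by CellTiter-Glo luminescence. IC50 is relative to DMSO-treated cells.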

MIA PaCa-2 [2] = test: Cytotoxicity against human MIA PaCa2 cells assessed as reduction in cell viability 72 hrs by cell titer-glo luminescent cell viability assay; assay type: functional
Summary of the method: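 MIAPACA2 cells in conventional medium without copper supplement got serially diluted compound for 72 h. ATP content was read by CellTiter-Glo, and IC90 (90% proliferation inhibition vs DMSO control) was calculated.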

Compound	IC90 (MIA PaCa-2 [1]) [nM]	IC90 (MIA PaCa-2 [2]) [nM]
NC(=S)N/N=C/c1nccc2c(N)cccc12	71100	
CNC(=S)NN=Cc1nccc2c(N)cccc12	7080	11200
CN(C)C(=S)NN=Cc1nccc2ccccc12	73.7	29600
NC(=S)N/N=C/c1ncc(F)c2ccccc12	2060	
CNC(=S)NN=Cc1nccc2c(NC)cccc12	607	4240
CN(C)C(=S)NN=Cc1ncc(F)c2ccccc12	26.6	274
NC(=S)N/N=C/c1nccc2cc(F)ccc12	2040	
CNC(=S)N/N=C/c1ncc(F)c2ccccc12	114	
NC(=S)N/N=C/c1nccc2ccccc12	2210	
CNc1cccc2c(/C=N/NC(N)=S)nccc12	5330	
CNC(=S)N/N=C/c1nccc2cc(F)ccc12	233	
CNC(=S)N/N=C/c1nccc2ccccc12	331	
CNc1c(F)ccc2c(C=NNC(=S)N(C)C)nccc12	38.4	272
CNc1cccc2c(C=NNC(=S)N(C)C)ncc(F)c12	42.3	327
